A selection: hits, their analogues and other compounds. The true share with any hit is near 2.9%.
PfGluPho inh – PfG6PD (Plasmodium falciparum) enzyme inhibition; PfGluPho enzyme, NADPH resazurin-diaphorase fluorescence; inhibition, % at 20 µM; hit rate 0.78% among 350,000;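 active means inhibition reaching at least a set limit at 20 µM in the primary screen, cut at about 59% in these data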;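 further: 0% = DMSO wells with substrate and 100% = DMSO wells lacking glucose-6-phosphate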
M18AAP inhibitor – PfM18AAP enzyme inhibition; recombinant PfM18AAP, H-Glu-NHMec fluorogenic cleavage; inhibition, % at 7.35 µM; hit rate 1.2% among 290,000; AID 1822;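 active means inhibition above the campaign mean inhibition over all tested compounds plus 3 SD, cut at about 28% in these data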;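 further: 0% = plate median of test compound wells and 100% = 2 mM ZnCl2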
EBNA-1 inhibitor – blocks EBNA-1 binding to DNA; EBNA-1 DNA binding, fluorescence polarization; inhibition, % at 14.8 µM; hit rate 0.34% among 300,000; AID 1950; in the data active means inhibition above about 28%
UBC13 inh – blocks human UBC13 polyubiquitin chain formation. P61088. TR-FRET. inhibition, % at 20 µM. hit rate 0.47% among 330,000. AID 485273; in the data active means inhibition above about 45%, passing the limit was not always enough
Target sequence (P61088 whole entry, looked up): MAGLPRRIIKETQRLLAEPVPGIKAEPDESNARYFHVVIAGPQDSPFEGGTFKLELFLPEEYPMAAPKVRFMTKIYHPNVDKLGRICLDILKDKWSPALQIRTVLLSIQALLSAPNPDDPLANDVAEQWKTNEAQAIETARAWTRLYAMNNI
ZTA counter – counter-screen for EBNA-1 inhibitors: inhibitors of Epstein-Barr virus ZTA. hit rate 0.15% among 320,000. P03206. ZTA-DNA binding, fluorescence polarization. inhibition, % at 11 µM; in the data active means inhibition above about 33%
Target sequence (P03206 whole entry, looked up): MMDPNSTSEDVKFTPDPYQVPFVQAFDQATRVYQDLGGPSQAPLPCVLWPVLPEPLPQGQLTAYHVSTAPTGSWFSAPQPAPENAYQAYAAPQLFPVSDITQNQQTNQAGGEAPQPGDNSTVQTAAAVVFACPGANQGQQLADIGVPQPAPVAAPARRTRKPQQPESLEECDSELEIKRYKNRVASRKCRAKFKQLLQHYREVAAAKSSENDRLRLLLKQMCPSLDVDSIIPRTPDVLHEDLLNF
Apaf1 inhib – human Apaf-1 inhibition | inhibition, % at 20 µM | hit rate 0.71% among 330,000 | reconstituted apoptosome caspase-3 activity, DEVD-Rh110 fluorescence; active means inhibition of at least 40% at 20 µM;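 further: plate controls were DMSO wells for no effect and DEVD-CHO caspase inhibitor wells for full effect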
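Assay system: Apoptosome proteins | Medium: pH 7.5 Hepes buffer with CHAPS, BSA, DTT | Also added: Cytochrome c and DEVD-Rh110 substrate | Times: 30 min plus 50 min, RT | Detection: Rhodamine 110 fluorescence at Ex 480/Em 540 nm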
PfGluPho conf – PfG6PD inhibition, single-dose confirmed | shares compounds with PfGluPho inh | recombinant PfGluPho, NADPH-diaphorase-resazurin fluorescence | inhibition, % at 20 µM | hit rate 34% among 2,400 | AID 504753;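 active means inhibition of at least 50% at 20 µM in any single replicate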;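 further: 0% = DMSO with substrate and 100% = DMSO lacking glucose-6-phosphate substrate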
Diaph ctr 10uM – counter-screen for P. falciparum G6PD inhibitors: diaphorase inhibitors, oxidizers. shares compounds with PfGluPho inh. diaphorase-coupled resazurin reduction, fluorescence, NADPH 10 uM. inhibition, % at 20 µM. hit rate 39% among 820;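 active means average inhibition reaching 50% or more with the compound at 20 µM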;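 further: resorufin red fluorescence formed as diaphorase reduces resazurin using NADPH; 0% = DMSO with enzyme and 100% = DMSO without enzyme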
Diaphorase 30uM – diaphorase inhibition or oxidation at 30 uM NADPH | hit rate 29% among 820 | shares compounds with PfGluPho inh | Diaphorase/resazurin coupled assay, resorufin fluorescence | AID 504863 | inhibition, % at 20 µM;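 active means inhibition averaging 50% or more, tested at 20 µM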;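 further: 0% = DMSO with enzyme and 100% = DMSO wells lacking diaphorase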
Numbers without * were called inactive; x = no result shown.

SMILES | PfGluPho inh | M18AAP inhibitor | EBNA-1 inhibitor | UBC13 inh | ZTA counter | Apaf1 inhib | PfGluPho conf | others
Cc1[nH]c(-c2ccccn2)nc(=S)c1Cl | 69* | 1 | -2 | -6 | -16 | 0 | 5
C[C@H](CO)NC(=O)[C@@H]1C[C@H]1[C@@H](NP(=O)(c1ccccc1)c1ccccc1)c1ccccc1 | -14 | -9 | 3 | -7 | 11 | 8 | x
O=C(NCc1ccncc1)C(=O)NCC1OCCN1S(=O)(=O)c1ccccc1 (stereo unspecified) | -7 | x | x | x | x | x | x
Cc1ccc(O)c(N)c1 | 44 | x | x | -14 | -1 | 1 | x
O=[N+]([O-])c1ccc(Cl)c(S(=O)(=O)Nc2cccc(S(=O)(=O)NC3=NCCC3)c2)c1 | 67* | x | x | -13 | x | 7 | 42
COC(=O)c1c(-c2ccc(C(C)(C)C)cc2)csc1NC(=O)C1C2CCC(O2)C1C(=O)O (stereo unspecified) | 70* | 28* | 4 | 24 | 6 | 4 | 31
COc1cc(/C=N/NC(=O)c2ccc(CN(C)S(=O)(=O)c3ccc(C)cc3)cc2)ccc1O | 13 | 4 | 0 | -4 | 4 | 17 | x
COc1cccc(C(=O)Nc2ccc(NC(=O)c3ccco3)c(Cl)c2)c1 | 70* | 6 | -27 | -3 | -7 | 9 | 13
Cc1ccc(S(=O)(=O)NNc2ccccc2)cc1 | 65* | -11 | 4 | 2 | 5 | -15 | 47* | Diaph ctr 10uM=42;Diaphorase 30uM=19
O=C1OCC/C1=C1/NCCNC1=O | -16 | x | x | x | x | x | x
CN(C(=O)CSc1nc2ccccc2s1)c1c(N)n(Cc2ccccc2)c(=O)[nH]c1=O | 13 | -7 | -7 | -2 | -19 | 1 | x
CCOc1ccccc1CNc1ccc(O)cc1 | 74* | 20 | x | x | x | x | 63* | Diaph ctr 10uM=-3;Diaphorase 30uM=-4
Cc1oc2c(c1C(=O)c1ccccc1)C(=O)C(=O)c1ccccc1-2 | 108* | 7 | 2 | -145 | -23 | 91* | 101* | Diaph ctr 10uM=90*;Diaphorase 30uM=91*
O=C(CNc1ccccc1Cl)N/N=C1\CCCc2ccccc21 | -13 | -12 | 0 | -16 | -4 | 9 | x
O=C(CN1C(=O)C(=O)N(C2CCCC2)C1=O)Nc1cc(Cl)ccc1[N+](=O)[O-] | -3 | x | x | 1 | x | -4 | x
C=CCn1c(SCC(=O)c2ccc(O)c(O)c2)nnc1-c1cccc(C)c1 | -6 | x | x | 16 | 3 | -2 | x
CCOc1ccc2nc(Cl)c(C3CC(c4ccccc4)=NN3C(=O)c3ccco3)cc2c1 (stereo unspecified) | x | 6 | -5 | 18 | -8 | 11 | x
O=c1ccn(-c2cccc(C(F)(F)F)c2)nc1-c1ccn(-c2ccccc2F)n1 | 104* | 5 | -2 | 4 | -5 | 16 | 102* | Diaph ctr 10uM=97*;Diaphorase 30uM=78*
Cc1ccc(-c2c(C(=O)N/N=C/c3ccc(C)o3)nnn2-c2nonc2N)cc1 | 79* | 4 | -13 | -17 | 1 | 5 | 60* | Diaph ctr 10uM=63*;Diaphorase 30uM=47
COc1ccc(C(=O)Nn2cnc3ccccc3c2=O)c(OC)c1 | 1 | -2 | -11 | 14 | -5 | -14 | x
Cc1ccc(C)c(-n2sc3ccc(F)cc3c2=O)c1 | 115* | x | x | -12 | 8 | -2 | 107* | Diaph ctr 10uM=-25;Diaphorase 30uM=-27
COCC(=O)N/N=C/c1ccc(Sc2nc3ccccc3s2)o1 | 60* | -1 | -7 | -8 | -15 | 10 | 21
O=c1oc2ccccc2c(NCc2ccccc2)c1[N+](=O)[O-] | 8 | 4 | 0 | -7 | 16 | 12 | x
CCOC(=O)c1ccccc1NC(=S)N1CCN(C(=O)c2ccco2)CC1 | -1 | 5 | -3 | -1 | -7 | 3 | x
Nc1c(O)cccc1C(=O)O | 108* | x | 1 | -16 | 3 | 53* | 80* | Diaph ctr 10uM=0;Diaphorase 30uM=0
SMILES | PfGluPho inh | M18AAP inhibitor | EBNA-1 inhibitor | UBC13 inh | ZTA counter | Apaf1 inhib | PfGluPho conf | others
COCCCNC(=O)c1cc(S(=O)(=O)N2CCOCC2)ccc1SCc1cccc(OC)c1OC | -10 | 21 | 2 | -12 | -18 | -7 | x
O=C(CCNC(=O)c1ccc(Cl)cc1)Nc1ccccc1N1CCCCC1 | 14 | x | 1 | 0 | -9 | 12 | x
NCCCC[C@H]1CN=C(N)N1CCCCC1CCCCC1 | -19 | x | 4 | 23 | -1 | 6 | x
C/C(=N\Nc1cccc(Cl)c1)c1ccncc1 | 78* | 7 | -9 | -6 | -6 | 17 | 33
COc1ccc(F)cc1S(=O)(=O)n1nc(C)cc1C | 16 | -15 | 0 | 4 | -1 | -6 | x
Nc1[nH][nH]c(=O)c1N=Nc1cccc(Cl)c1 | -12 | 21 | 5 | -70 | 26 | 1 | x
Cc1ccc(O)c(NC2=C(Cl)C(=O)N(Cc3ccccc3)C2=O)c1 | 85* | 23 | x | x | x | x | 30
N#Cc1cc([N+](=O)[O-])ccc1Oc1cccc(/C=N/NC(=O)c2cccc(Cl)c2)c1 | 119* | 0 | 0 | -1 | 1 | 10 | 62* | Diaph ctr 10uM=60*;Diaphorase 30uM=59*
COc1ccc2c(c1)c1nc3ccccc3nc1n2Cc1ccc(OC(C)C)c(OC)c1 | 9 | -7 | 1 | -8 | -8 | 1 | x
CCN(CC)CCCNc1ccc2ncn3c4ccc(O)cc4c(=O)c1c23 | 80* | x | x | x | x | x | -13
COc1ccc(C2(C)CC(=O)NC2=O)cc1 (stereo unspecified) | -2 | 0 | -10 | 4 | 2 | -1 | x
COc1ccc(NC(=O)C(c2cc3c(cc2[N+](=O)[O-])OCO3)N(C)c2ccccc2)cc1 (stereo unspecified) | -4 | 14 | 1 | -3 | -6 | 20 | x
CC(C)C1=CC(=Nc2ccc(S(N)(=O)=O)cc2)C=C(C(C)C)C1=O | 76* | 10 | x | -4 | x | 8 | 36
COC(=O)c1c(NC(=O)c2cccc(N3C(=O)CCC3=O)c2)sc2c1CCN(C(C)=O)C2 | 18 | -11 | 15 | -5 | 13 | 2 | x
O=C(NCc1cccs1)Nc1cccc(Cl)c1 | 22 | 6 | 3 | 13 | -9 | -2 | x
CCc1c(C)sc(NC(=O)c2ccoc2C)c1C(N)=O | 94* | 40* | 11 | 17 | 17 | -6 | 44
COC(=O)CSc1nnc(NC(=O)c2ccc3c(c2)OCO3)s1 | 49 | 0 | 7 | -3 | -3 | -19 | x
COc1ccc(OCCSc2nnc(C)n2-c2ccccc2)cc1 | -5 | -3 | -13 | -1 | -3 | 3 | x
Nc1cccc(-c2nc3ccc(C(=O)c4ccccc4)cc3[nH]2)c1 | 62* | -2 | 8 | -8 | 3 | 11 | 14

Assay outcomes deposited in PubChem by several laboratories.
